pKd: −log10 of the molar value.
Assays:
[1] = test system: CD8 T cells from humans exposed to the human polyomavirus 2 protein; details: T cells of patients exposed to the virus; HLA-A*0201; ref [35]; cited from earlier work
[2] = test system: humans; details: very low doses; idiosyncratic thrombocytopenia purpura; ref [13]; cited from earlier work
[3] = molecular target: fluorescein-labeled rabbit polyclonal IgG (Oryctolagus cuniculus, UniProt P01870); assay: Microplate-based titration of IgG against Z15_EAK/EAK coacervate; format: binding; details: constant concentration of EAK; data not shown
[4] = Congo red absorbance / fibrillization; format: physicochemical; details: EAK: upon exposure to high ionic strengths
In short: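 Congo red (1×, diluted from 10X stock in PBS) incubated with peptide for at least 1 h. Absorbance scanned across 400–600 nm on a microplate reader with 0 ms settle time. Peak position and shift read from spectra, with repeat scans over time.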

[5] = test system: IgG^800; assay: In vivo IgG^800 retention in mouse footpads; set-up: species or system C57BL/6 mice
In short: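 Female C57BL/6 mice, 8–12 weeks old, under isoflurane (5% induction, 3% maintenance). Fluorescent IgG800 premixed with peptide coacervate or EAK was injected subcutaneously into one footpad (28G needle) without hair removal. Imaged before injection and every two days with near-infrared imaging at 255 μm resolution. Injection-site ROI was normalized to a non-injected background ROI; the 5-min signal was set as 100% (0.065 μg/μl). Ex vivo scans were taken at 800 channel.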

[6] = molecular target: IgG; details: read-out: binding constant for IgG; ref [20]; cited from earlier work

fluorescein-labeled rabbit polyclonal IgG, sequence (P01870 101-323 limits assumed): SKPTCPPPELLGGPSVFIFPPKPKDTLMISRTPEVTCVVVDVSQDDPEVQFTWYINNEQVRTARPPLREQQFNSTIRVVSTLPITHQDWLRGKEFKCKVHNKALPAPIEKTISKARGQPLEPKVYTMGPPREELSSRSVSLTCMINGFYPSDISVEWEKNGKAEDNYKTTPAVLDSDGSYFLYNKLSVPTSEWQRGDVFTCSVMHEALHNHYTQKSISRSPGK

## RIPLPNLNEDLTCGN
[1]
  T cell recall in vitro: recalled in vitro

## PRTX-100: Highly purified SpA developed as a therapeutic for idiosyncratic thrombocytopenia purpura
[2]
  safety in phase-I clinical trials: safe

## AEAEAKAKAEAEAKAK
[3]
  affinity constants of IgG titrated against EAK: ambiguous affinity constants
[4]
  fibril formation kinetics: almost instantaneously
[5]; after 4 days, 5 min signal = 100%
  IgG^800 retained in footpad: 8%
[5]; footpad injection, day 28
  antibody in draining lymph node: found in the draining lymph node

## SpA: 42-kDa protein consisting of five homologous Fc-binding domains (E, D, A, B and C)
[6]
  pKd: ~7.70

Reference: publication PMC6410374 (Biomaterials science, 2019)
